Broadly, the inhibition is the change of the read-out against control, counted positive when it falls. For orientation: IC50 means the midpoint of a concentration-inhibition curve.

These results are taken from ChEMBL document CHEMBL5661979, “Pharmacological inhibition of BMK1 suppresses tumor growth through promyelocytic leukemia protein” (Cancer Cell, 2010).

In assay [1] the target is Serine/threonine-protein kinase SMG1 (Homo sapiens, UniProt Q96Q15). The assay can be described thus: Inhibition of SMG1 in human HeLa cells lysate at 50 uM pre incubated for 15 mins followed by ATP acyl phosphate probe addition and measured after 10 mins by LC-MS/MS analysis relative to control. The note with it: time 25.0 min. The class given is subcellular.
Serine/threonine-protein kinase SMG1, sequence (Q96Q15 whole entry): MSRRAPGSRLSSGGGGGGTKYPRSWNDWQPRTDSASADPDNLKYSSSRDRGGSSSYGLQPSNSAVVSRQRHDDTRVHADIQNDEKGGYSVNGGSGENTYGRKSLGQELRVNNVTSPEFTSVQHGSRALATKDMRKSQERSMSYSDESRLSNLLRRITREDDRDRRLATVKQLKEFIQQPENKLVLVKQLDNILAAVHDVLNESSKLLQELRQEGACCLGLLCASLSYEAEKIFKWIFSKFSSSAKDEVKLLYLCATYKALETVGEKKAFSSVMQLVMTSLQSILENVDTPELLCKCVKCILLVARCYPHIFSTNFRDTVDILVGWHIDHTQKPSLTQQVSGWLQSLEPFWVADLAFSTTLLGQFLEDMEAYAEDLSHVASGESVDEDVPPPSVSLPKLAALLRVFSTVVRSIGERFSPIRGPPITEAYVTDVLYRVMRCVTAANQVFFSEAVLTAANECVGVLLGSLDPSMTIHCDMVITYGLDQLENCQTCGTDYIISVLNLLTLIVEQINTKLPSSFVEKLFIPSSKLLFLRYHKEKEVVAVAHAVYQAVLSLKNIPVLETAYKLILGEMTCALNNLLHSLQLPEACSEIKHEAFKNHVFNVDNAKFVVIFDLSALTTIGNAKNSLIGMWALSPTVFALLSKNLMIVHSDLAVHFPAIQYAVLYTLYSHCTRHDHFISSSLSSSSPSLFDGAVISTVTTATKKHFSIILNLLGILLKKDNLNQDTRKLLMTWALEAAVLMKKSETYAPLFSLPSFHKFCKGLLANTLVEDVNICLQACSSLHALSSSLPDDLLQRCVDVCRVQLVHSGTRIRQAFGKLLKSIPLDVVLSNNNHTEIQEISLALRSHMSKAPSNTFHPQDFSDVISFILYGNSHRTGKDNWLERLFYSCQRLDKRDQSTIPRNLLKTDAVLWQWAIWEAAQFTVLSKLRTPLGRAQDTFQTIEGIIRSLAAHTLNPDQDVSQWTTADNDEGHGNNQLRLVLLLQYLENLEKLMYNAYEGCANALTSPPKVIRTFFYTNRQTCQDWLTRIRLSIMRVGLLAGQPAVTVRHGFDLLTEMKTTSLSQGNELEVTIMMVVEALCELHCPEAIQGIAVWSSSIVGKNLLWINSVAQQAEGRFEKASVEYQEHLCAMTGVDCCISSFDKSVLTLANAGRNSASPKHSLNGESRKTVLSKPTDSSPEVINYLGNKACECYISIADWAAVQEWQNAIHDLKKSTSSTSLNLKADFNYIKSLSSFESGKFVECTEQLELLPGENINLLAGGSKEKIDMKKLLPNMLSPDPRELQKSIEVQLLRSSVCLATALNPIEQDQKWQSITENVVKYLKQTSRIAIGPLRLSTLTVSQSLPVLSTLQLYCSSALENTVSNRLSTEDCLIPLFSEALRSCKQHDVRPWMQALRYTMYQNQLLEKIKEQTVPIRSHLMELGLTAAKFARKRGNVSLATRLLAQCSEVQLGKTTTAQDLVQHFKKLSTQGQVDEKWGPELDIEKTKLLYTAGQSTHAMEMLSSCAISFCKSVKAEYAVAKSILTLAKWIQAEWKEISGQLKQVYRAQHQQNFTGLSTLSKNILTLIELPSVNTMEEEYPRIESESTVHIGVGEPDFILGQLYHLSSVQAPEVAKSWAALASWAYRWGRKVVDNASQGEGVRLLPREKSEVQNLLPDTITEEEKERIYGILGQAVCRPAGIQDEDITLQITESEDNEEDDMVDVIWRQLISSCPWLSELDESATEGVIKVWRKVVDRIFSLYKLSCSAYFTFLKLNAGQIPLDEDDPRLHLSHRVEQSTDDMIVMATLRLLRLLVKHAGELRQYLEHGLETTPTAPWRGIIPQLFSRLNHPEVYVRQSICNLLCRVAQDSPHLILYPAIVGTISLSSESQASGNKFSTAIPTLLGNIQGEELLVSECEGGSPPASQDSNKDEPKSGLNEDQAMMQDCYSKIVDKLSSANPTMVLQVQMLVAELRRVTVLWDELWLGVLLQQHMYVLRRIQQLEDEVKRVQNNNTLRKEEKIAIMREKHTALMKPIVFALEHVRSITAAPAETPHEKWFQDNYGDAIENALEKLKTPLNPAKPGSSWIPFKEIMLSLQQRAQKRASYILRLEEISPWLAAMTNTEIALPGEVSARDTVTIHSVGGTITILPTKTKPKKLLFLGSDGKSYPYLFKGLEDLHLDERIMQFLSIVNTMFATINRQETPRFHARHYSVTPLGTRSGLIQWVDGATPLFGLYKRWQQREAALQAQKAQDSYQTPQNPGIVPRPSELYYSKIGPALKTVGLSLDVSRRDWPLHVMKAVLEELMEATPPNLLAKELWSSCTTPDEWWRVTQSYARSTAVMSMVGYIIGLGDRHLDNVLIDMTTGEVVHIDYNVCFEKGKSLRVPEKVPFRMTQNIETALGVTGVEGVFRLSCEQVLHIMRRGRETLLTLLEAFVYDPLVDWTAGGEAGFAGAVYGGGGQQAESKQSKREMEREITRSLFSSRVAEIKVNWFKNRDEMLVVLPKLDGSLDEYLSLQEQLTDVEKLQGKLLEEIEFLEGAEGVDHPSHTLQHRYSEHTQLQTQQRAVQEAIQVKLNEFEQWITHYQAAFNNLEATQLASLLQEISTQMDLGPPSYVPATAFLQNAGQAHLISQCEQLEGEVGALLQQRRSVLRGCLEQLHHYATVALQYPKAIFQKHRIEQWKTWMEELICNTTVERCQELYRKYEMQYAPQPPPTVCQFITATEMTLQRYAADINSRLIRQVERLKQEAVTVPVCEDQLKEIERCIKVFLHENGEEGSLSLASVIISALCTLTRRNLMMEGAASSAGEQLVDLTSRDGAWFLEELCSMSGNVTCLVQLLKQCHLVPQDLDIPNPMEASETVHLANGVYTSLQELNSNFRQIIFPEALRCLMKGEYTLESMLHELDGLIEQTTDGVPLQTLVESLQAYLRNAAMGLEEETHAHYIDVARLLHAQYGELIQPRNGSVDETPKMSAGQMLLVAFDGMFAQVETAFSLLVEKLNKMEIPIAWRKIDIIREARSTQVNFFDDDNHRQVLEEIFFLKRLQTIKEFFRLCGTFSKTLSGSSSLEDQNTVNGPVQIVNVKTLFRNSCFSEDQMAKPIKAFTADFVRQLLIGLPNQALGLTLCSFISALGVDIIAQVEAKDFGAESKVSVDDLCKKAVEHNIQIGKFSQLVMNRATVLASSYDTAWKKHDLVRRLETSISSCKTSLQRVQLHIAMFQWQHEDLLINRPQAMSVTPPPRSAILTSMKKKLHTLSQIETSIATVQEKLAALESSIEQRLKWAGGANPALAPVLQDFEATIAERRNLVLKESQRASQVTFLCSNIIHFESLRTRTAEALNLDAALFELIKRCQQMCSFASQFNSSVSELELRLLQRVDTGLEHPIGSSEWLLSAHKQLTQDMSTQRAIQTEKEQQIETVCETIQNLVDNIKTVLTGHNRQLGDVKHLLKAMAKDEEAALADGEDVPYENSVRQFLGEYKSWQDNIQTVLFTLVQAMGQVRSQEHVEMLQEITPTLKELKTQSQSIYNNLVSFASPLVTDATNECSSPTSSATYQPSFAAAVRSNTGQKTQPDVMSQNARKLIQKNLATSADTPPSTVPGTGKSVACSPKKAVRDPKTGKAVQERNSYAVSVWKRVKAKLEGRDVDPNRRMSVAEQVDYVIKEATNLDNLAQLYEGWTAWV
In assay [2] the target is Serine/threonine-protein kinase DCLK1 (Homo sapiens) (UniProt O15075). The assay can be described thus: Inhibition of DCAMKL1 (unknown origin) assessed as remaining activity at 10 uM by ATP-competition binding assay relative to control.
Assay [3] has as its target Serine/threonine-protein kinase B-raf (Homo sapiens, UniProt P15056). The assay can be described thus: Inhibition of BRAF in human HeLa cells lysate at 2 uM pre incubated for 15 mins followed by ADP acyl phosphate probe addition and measured after 10 mins by LC-MS/MS analysis relative to control. The class given is subcellular. The conditions noted are these: time 25.0 min. The essentials:
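KiNativ-type profiling in HeLa lysate (5 mg/mL total protein). Lysate preincubated 15 min with inhibitor at 50, 10, 2, 0.8 or 0 μM, then ATP or ADP acylphosphate probe added (5 μM final) for 10 min. Reaction stopped with urea and analysed by targeted MS, using up to four fragment ions per kinase peptide-probe conjugate. % inhibition calculated against untreated lysate. Duplicate reactions.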

The target of assay [4] is T1, Phosphatidylinositol 5-phosphate 4-kinase type-2 alpha (Homo sapiens) (UniProt P48426).
T1 sequence (whole entry): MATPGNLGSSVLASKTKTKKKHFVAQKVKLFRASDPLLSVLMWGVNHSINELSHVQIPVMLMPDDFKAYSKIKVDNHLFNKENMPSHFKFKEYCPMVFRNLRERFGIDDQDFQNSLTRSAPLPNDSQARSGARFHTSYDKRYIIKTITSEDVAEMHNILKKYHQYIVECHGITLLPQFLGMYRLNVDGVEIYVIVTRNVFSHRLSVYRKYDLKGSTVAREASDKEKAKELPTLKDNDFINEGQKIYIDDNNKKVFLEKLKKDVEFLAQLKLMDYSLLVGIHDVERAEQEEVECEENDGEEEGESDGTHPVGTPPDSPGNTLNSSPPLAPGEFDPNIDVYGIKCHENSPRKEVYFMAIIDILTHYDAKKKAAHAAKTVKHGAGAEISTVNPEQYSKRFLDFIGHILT
The assay can be described thus: Inhibition of PIP5K2A in human HeLa cells lysate at 50 uM pre incubated for 15 mins followed by ATP acyl phosphate probe addition and measured after 10 mins by LC-MS/MS analysis relative to control. The class given is subcellular. The conditions noted are these: time 25.0 min.

The next assay concerns the target Ephrin type-B receptor 4 (Homo sapiens, UniProt P54760). The assay can be described thus: Inhibition of EphB4 in human HeLa cells lysate pre incubated for 15 mins followed by ADP acyl phosphate probe addition and measured after 10 mins by LC-MS/MS analysis. The class given is subcellular.
Assay [5] has as its target T2, Serine/threonine-protein kinase 4 (Homo sapiens) (UniProt Q13043).
T2 sequence (whole entry): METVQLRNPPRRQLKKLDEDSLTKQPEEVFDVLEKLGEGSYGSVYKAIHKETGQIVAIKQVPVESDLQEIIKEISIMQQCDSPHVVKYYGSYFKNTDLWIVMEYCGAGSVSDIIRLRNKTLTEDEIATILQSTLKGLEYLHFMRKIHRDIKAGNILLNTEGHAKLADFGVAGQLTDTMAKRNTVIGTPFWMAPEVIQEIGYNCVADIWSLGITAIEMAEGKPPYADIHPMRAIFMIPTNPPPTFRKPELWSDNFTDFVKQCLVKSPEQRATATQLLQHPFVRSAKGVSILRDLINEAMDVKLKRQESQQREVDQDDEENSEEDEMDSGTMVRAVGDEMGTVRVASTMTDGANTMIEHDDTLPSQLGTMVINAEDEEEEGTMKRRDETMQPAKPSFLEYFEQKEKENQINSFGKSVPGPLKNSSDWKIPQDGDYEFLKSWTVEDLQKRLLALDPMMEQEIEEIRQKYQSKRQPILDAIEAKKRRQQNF
Nature of the assay: Inhibition of MST1 in human HeLa cells lysate at 10 uM pre incubated for 15 mins followed by ADP acyl phosphate probe addition and measured after 10 mins by LC-MS/MS analysis relative to control. The note with it: time 25.0 min. The class given is subcellular.

In assay [6] the target is Serine/threonine-protein kinase PLK1 (Homo sapiens, UniProt P53350). Nature of the assay: Inhibition of PLK1 K2 site in human HeLa cells lysate pre incubated for 15 mins followed by ATP acyl phosphate probe addition and measured after 10 mins by LC-MS/MS analysis. The class given is subcellular.
Assay [7] addresses Serine/threonine-protein kinase Nek7 (Homo sapiens, UniProt Q8TDX7). The assay can be described thus: Inhibition of NEK7 in human HeLa cells lysate pre incubated for 15 mins followed by ATP acyl phosphate probe addition and measured after 10 mins by LC-MS/MS analysis. The class given is subcellular.
The target in assay [8] is T1, Phosphatidylinositol 5-phosphate 4-kinase type-2 alpha (Homo sapiens). Nature of the assay: Inhibition of PIP5K2A LIP site in human HeLa cells lysate at 2 uM pre incubated for 15 mins followed by ADP acyl phosphate probe addition and measured after 10 mins by LC-MS/MS analysis relative to control. The class given is subcellular. The note with it: time 25.0 min.
The target in assay [9] is Serine/threonine-protein kinase MRCK beta (Homo sapiens, UniProt Q9Y5S2). The assay can be described thus: Inhibition of MRCKB in human HeLa cells lysate at 50 uM pre incubated for 15 mins followed by ATP acyl phosphate probe addition and measured after 10 mins by LC-MS/MS analysis relative to control. The class given is subcellular. The note with it: time 25.0 min.
Assay [10] addresses Macrophage-stimulating protein receptor (Homo sapiens, UniProt Q04912). Nature of the assay: Inhibition of RON in human HeLa cells lysate at 10 uM pre incubated for 15 mins followed by ADP acyl phosphate probe addition and measured after 10 mins by LC-MS/MS analysis relative to control. The class given is subcellular. The conditions noted are these: time 25.0 min.
For assay [11], the target named is Serine/threonine-protein kinase 24 (Homo sapiens, UniProt Q9Y6E0). Nature of the assay: Inhibition of MST3 in human HeLa cells lysate pre incubated for 15 mins followed by ADP acyl phosphate probe addition and measured after 10 mins by LC-MS/MS analysis. The class given is subcellular.
Serine/threonine-protein kinase 24, sequence (Q9Y6E0 whole entry): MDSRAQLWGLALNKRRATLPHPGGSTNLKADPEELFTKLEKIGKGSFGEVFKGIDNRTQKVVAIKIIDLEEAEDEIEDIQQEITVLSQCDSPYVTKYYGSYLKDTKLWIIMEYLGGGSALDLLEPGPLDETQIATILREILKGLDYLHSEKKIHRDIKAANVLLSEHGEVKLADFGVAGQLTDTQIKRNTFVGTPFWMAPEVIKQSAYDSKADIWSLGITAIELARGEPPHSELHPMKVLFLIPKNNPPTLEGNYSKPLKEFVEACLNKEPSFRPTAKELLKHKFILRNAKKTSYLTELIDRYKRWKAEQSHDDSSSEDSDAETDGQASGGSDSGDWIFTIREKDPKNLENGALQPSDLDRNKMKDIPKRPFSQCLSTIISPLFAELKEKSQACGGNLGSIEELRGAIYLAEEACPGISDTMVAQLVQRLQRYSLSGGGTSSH
Assay [12] is described as follows: Inhibition of CDK5/PRKX/PRKY in human HeLa cells lysate at 2 uM pre incubated for 15 mins followed by ADP acyl phosphate probe addition and measured after 10 mins by LC-MS/MS analysis relative to control. The conditions noted are these: 25 min, condition cancer. The essentials:
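KiNativ profiling in HeLa lysate (5 mg/mL total protein). Lysate incubated 15 min with inhibitor at 50, 10, 2, 0.8 or 0 μM. ATP or ADP acylphosphate probe then added (5 μM final) and reacted 10 min. Reaction stopped with urea and analysed by targeted MS, using up to four fragment ions per kinase peptide-probe conjugate. % inhibition taken against untreated lysate. Run in duplicate.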

Assay [13] has as its target RAC-alpha serine/threonine-protein kinase (Homo sapiens, UniProt P31749). The assay can be described thus: Inhibition of AKT1 in human HeLa cells lysate at 50 uM pre incubated for 15 mins followed by ATP acyl phosphate probe addition and measured after 10 mins by LC-MS/MS analysis relative to control. The class given is subcellular. The note with it: time 25.0 min. An outline of the steps: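 HeLa cell lysates (5 mg/mL total protein) were preincubated with inhibitor at 0, 0.8, 2, 10 or 50 μM for 15 min. ATP or ADP acylphosphate probe was then added (5 μM final) for 10 min, and reactions were stopped with urea. Up to four fragment ions per kinase probe-peptide were quantified by targeted MS. % inhibition was taken relative to untreated lysate. Run in duplicate.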

A short description of assay [14]: Inhibition of PCTAIRE2/3 in human HeLa cells lysate at 2 uM pre incubated for 15 mins followed by ADP acyl phosphate probe addition and measured after 10 mins by LC-MS/MS analysis relative to control. The conditions noted are these: 25 min, condition cancer.

Serine/threonine-protein kinase B-raf, sequence (P15056 whole entry, the tested form may be a part): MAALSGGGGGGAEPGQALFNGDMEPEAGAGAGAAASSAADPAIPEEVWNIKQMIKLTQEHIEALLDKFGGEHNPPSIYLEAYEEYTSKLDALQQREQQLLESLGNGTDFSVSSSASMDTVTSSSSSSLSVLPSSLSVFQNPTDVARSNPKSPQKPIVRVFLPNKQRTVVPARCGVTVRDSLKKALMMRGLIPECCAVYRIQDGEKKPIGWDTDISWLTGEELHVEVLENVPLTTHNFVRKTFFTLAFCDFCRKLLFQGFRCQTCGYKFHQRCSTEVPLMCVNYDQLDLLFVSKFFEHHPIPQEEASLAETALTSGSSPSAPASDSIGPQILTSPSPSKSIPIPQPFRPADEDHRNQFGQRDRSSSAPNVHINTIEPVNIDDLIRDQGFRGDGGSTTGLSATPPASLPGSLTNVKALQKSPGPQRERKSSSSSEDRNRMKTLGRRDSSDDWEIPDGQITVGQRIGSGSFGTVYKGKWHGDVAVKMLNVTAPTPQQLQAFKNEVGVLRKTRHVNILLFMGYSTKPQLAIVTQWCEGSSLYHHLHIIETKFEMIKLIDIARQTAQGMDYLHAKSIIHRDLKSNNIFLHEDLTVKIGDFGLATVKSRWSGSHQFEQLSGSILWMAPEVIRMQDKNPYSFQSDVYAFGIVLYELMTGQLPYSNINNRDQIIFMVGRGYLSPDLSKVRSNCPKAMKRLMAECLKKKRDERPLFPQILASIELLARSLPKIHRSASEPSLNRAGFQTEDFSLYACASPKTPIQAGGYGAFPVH

For `CCOc1cc(N2CCC(O)CC2)ccc1Nc1ncc2c(n1)N(C)c1ccccc1C(=O)N2C`, the inhibition in assay [1] is -1.9%; in assay [3], 10.5%; in assay [4], 1%; in assay [5], 30.1%; in assay [8] it was 5.5%; in assay [9] it was -5%. The results for the inhibition in [10] and in [13] were 24.9% and 15.4%, respectively. For the same molecule, the Activity in [2] was 0.9%. Further, the half-inhibitory concentration (IC50) (on Ephrin type-B receptor 4; in assay [6]; in assay [7]; in assay [11]) was above 50 µM in each case. For the same molecule, the inhibition at 2 µM in [12] was determined as 9.4%; in assay [14], 10.1%.
